SENP8 block-1: blocks the human protease SENP8 | Q96LD8 | purified SENP8, Z-RLRGG-aminoluciferin cleavage, luminescence | inhibition, % at 10 µM | 330,000 compounds, 1.2% hits | AID 2540; in the data active = inhibition above about 50%
Target sequence (Q96LD8 whole entry, looked up): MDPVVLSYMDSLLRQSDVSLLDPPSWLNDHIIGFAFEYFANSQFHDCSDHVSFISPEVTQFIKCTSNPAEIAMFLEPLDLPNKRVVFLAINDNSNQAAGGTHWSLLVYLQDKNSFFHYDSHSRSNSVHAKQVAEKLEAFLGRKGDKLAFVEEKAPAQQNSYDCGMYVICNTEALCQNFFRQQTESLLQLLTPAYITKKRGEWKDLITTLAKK
SENP6 inh: inhibitors of human SENP6 protease; Q9GZR1; 330,000 compounds, 1.8% hits; Recombinant SENP6 catalytic domain, aminoluciferin luminescence; inhibition, % at 10 µM;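 active = inhibition above about 50% at the single tested dose, limit read from the data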
SENP7 inh: inhibitors of human SENP7 protease | AID 434973 | recombinant SENP7, Z-RLRGG-aminoluciferin luminescence, 40 min | inhibition, % at 5 µM | 330,000 compounds, 1.5% hits | Q9BQF6;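 active = inhibition above about 50% at the single test dose, limit read from the data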
Target sequence (Q9BQF6 706-1050 limits assumed): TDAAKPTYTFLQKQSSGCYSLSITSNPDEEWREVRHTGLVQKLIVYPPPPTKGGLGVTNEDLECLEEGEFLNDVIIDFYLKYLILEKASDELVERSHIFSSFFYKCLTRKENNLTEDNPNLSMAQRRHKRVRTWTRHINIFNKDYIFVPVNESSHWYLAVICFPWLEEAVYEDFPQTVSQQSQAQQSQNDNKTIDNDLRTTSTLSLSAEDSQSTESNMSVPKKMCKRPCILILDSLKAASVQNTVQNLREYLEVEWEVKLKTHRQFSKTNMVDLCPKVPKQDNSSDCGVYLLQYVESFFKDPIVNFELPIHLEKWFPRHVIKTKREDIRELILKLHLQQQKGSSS
SENP1 FRET inh: blocks the human SENP1 SUMO protease catalytic domain. Q9P0U3. recombinant SENP1 catalytic domain, CyPet-SUMO1-YPet FRET cleavage. inhibition, % at 10 µM. 360,000 compounds, 0.21% hits. AID 624204;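 active = inhibition at least 30% at 10 µM, raw YFP signal under a set limit, fluorescence ratio 0.5 to 1.5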
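material = recombinant human SENP1 catalytic domain, His6-tagged | quantity = 20 pM enzyme | reagent = 25 nM SUMO1 FRET substrate | compound dosing = 10 µM single point, 0.5% DMSO | timing = 50 min enzyme reaction, room temperature, light-protected | detection = FRET, CFP and YFP emission | control set = no-enzyme low, enzyme-DMSO high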
SENP8 block-2: inhibitors of human SENP8 protease; inhibition, % at 20 µM; 360,000 compounds, 0.64% hits; Q96LD8; recombinant SENP8, Nedd8 substrate fluorescence; AID 602440; in the data active = inhibition mostly above about 40%, no sharp cut-off; inactive = mostly below about 27%
SENP8 conf: confirmation of human SENP8 protease inhibitors; 1,400 compounds, 15% hits; AID 624319; inhibition, % at 25 µM; purified SENP8, Nedd8-AMC/pro-Nedd8 cleavage fluorescence, 30 min; shares compounds with SENP8 block-2; in the data active = inhibition mostly above about 39%, no sharp cut-off; inactive = mostly below about 34%
A number is an active result; – = inactive; · = no result shown. Hits are enriched below; roughly 2.5% of the tested compounds scored in any of these assays.

SMILES	SENP8 block-1	SENP6 inh	SENP7 inh	SENP1 FRET inh	SENP8 block-2	SENP8 conf
CC1=CC2(C)C(C3C(C)=CC2(C)C(=O)C3(C)O)C(C)(O)C1=O (centres undefined)	·	·	·	–	–	·
Cc1cc(C(=O)N/N=C/c2ccc([N+](=O)[O-])o2)c(C)o1	–	–	–	–	42	–
COc1ccc(C(=O)N/C(=C\c2ccc(-c3cccc([N+](=O)[O-])c3)o2)C(=O)NCCCN2CCOCC2)cc1	·	·	·	–	35	–
COc1cc(OC)c(C=CC(=O)c2ccccc2O)c(OC)c1	·	·	·	–	42.2	–
Cc1ccc(NCc2cccc(B(O)O)c2)cc1	·	·	·	–	–	·
COC(=O)C1SCCN1S(=O)(=O)c1ccc(Cl)cc1 (centres undefined)	–	–	–	–	42.2	–
CCc1ccccc1N1C(=O)C(Cl)=C(N2CCOCC2)C1=O	–	–	–	–	–	·
COc1cc(C)c(S(=O)(=O)NCc2cccs2)cc1C	–	–	–	–	41	–
CCCCCCN[C@H]1CCC2C3CC=C4C[C@@H](O)CC[C@]4(C)C3CC[C@@]21C (some centres undefined)	–	–	–	–	–	·
CC(C)C1Cc2c(sc3ncnc(NN)c23)CO1 (centres undefined)	–	–	–	–	41.7	–
C[C@@H]1CN(c2nc3nonc3nc2N2CCSCC2)C[C@H](C)O1	–	–	–	–	40.6	–
CN(C)c1ccc2nsnc2c1[N+](=O)[O-]	–	–	–	–	42.7	–
CCCCOc1ccc(CSc2ncn[nH]2)cc1	–	–	–	–	–	·
O=C(CCC(=O)N1CCOCC1)NCc1cccc(C(F)(F)F)c1	–	–	–	–	–	·
Cc1cc(Br)cn2c(Cc3ccccc3)c(-c3cccc(Br)c3)nc12	·	·	·	–	–	·
O=C(NCC1CCCO1)c1ccc2c(=O)n(CC3CCCO3)c(=S)[nH]c2c1 (centres undefined)	–	–	–	–	–	·
Cc1[nH][nH]c(=O)c1C(c1ccc(-c2ccc(F)cc2)o1)c1c(C)[nH][nH]c1=O	–	–	–	–	75	72
O=c1cc(CO)oc2ccccc12	–	–	–	–	–	·
O=C(O)CCCCCCCCCCCc1ccccc1	–	–	–	–	56	–
COC(=O)c1ccc(NC(=O)CN(c2ccc(OC)cc2)S(C)(=O)=O)cc1	–	–	–	–	41.0	–
CCOc1cc(C(c2c(C)[nH][nH]c2=O)c2c(C)[nH][nH]c2=O)ccc1OS(=O)(=O)c1ccccc1	–	–	–	–	44.4	46.7
Cc1cc(NC(=O)C(C)SCC(=O)N(C)CC(=O)Nc2ccc(F)cc2)no1 (centres undefined)	–	–	–	–	–	·
CCNc1nc(NC(C)C)nc(N(C#N)C(C)C(=O)N(C)C)n1 (centres undefined)	–	–	–	–	45.4	–
CN1CCC2(CC1)N=C(c1ccc(F)cc1)C(=S)N2C(=O)c1ccc(C(C)(C)C)cc1	–	–	–	–	52.7	–
Cc1cccc(/C=N/NC(=O)c2ccc(NC(=O)c3cccc(Cl)c3)cc2)n1	–	–	–	–	–	·
SMILES	SENP8 block-1	SENP6 inh	SENP7 inh	SENP1 FRET inh	SENP8 block-2	SENP8 conf
CCN(CC)c1ccc(N=Cc2c(C)[nH]c3ccccc23)cc1	–	–	–	–	60	–
COc1ccccc1/C=N\Nc1ccccc1[N+](=O)[O-]	90	94	99	–	50	–
CCC(CC)=NNc1ccc(S(N)(=O)=O)cc1[N+](=O)[O-]	–	–	–	–	47.0	–
Cc1cccc(N(C)C(=O)c2cc(S(=O)(=O)N3CCc4ccccc43)cn2C)c1	–	–	–	–	45.7	–
COc1ccccc1CNC(=O)CN1C(=O)NC2(CCCc3sccc32)C1=O (centres undefined)	–	–	–	–	–	·
O=C1CN(C(=O)NCC(=O)N[C@@H](Cc2ccccc2)C(=O)O)c2ccccc2N1	–	–	–	–	46	–
CCOc1ccc(S(=O)(=O)NCCC(=O)NCC(c2ccc(OC)cc2)N2CCOCC2)cc1 (centres undefined)	·	·	·	–	51.4	–
c1ccc(/N=C2\N=C(Nc3ccccn3)c3ccccc32)nc1	–	–	–	–	42.1	–
O=c1c2ccccc2c(C=NCCc2ccccc2)c(O)n1Cc1ccccc1	–	–	–	–	47	51
Cn1c(=O)c2c([nH]c(=O)n2C)n(Cc2ccccc2)c1=O	–	–	–	–	–	·
CCCCN1C[C@H](Cc2ccccc2)[C@@H](CC(=O)NC)C1=O	·	·	·	–	–	·
CC(=O)OC1CCC2(C)C(=CCC3C2CCC2(C)C3CC3OC4(CCC(C)CN4)C(C)C32)C1 (centres undefined)	–	–	–	–	51	–
COc1cc(C)c(C(=O)Oc2cc(C)c(C(=O)O)c(O)c2C)c(OC)c1C	–	–	–	–	43.5	–
COCCN(C(=O)COC(=O)CCC(=O)c1cccs1)c1c(N)n(Cc2ccccc2)c(=O)[nH]c1=O	–	–	–	–	–	·
O=C1C=C(NCc2ccccc2)c2ccccc2C1=O	·	·	·	–	–	·
NC(=O)c1ccc(NC(=O)COC(=O)CCN=C2NS(=O)(=O)c3ccccc32)cc1	–	–	–	–	–	·
Cn1nc(C(C)(C)C)cc1C(=O)N1CCCC(c2cc(C(=O)NCc3ccccc3)no2)C1 (centres undefined)	·	·	·	–	–	·
COCCN1Cc2cccc(C(=O)NCc3cccs3)c2C1=O	–	–	–	–	42	–
Cc1cc(C)n2c(nc3ccccc32)c1C(=O)NCc1ccccc1	–	–	–	–	–	·
CC(O)C(NC(=O)OCc1ccccc1)C(=O)OCc1ccccc1 (centres undefined)	–	–	–	–	–	·
CCN1CCN(C(=O)C(C)Nc2cc(Cl)c(OC)cc2OC)CC1 (centres undefined)	–	–	–	–	43.8	–
c1cnc2c(SCc3ccc(-c4nnco4)cc3)cccc2c1	–	–	–	–	–	·
COc1cc(NC(=O)C2CCCCN2)ccc1OCC(C)C (centres undefined)	–	–	–	–	27	–
COc1ccc(C(=O)OCC(=O)c2ccc(Br)s2)c(OC)c1	–	–	–	–	–	·
O=C(/C=C/NNC(=O)c1ccc(Cl)cc1)c1ccccc1	–	–	–	–	39	–
SMILES	SENP8 block-1	SENP6 inh	SENP7 inh	SENP1 FRET inh	SENP8 block-2	SENP8 conf
Cc1cc(NC(=O)c2ccco2)ccc1NC(=O)c1ccco1	–	–	–	–	–	·
CC(=O)Nc1ccc(N)cc1	–	–	–	–	–	·
CSc1cc(C)n(-c2ccc(Cl)cc2)c(=S)c1C(C)=O	–	–	–	–	42	–
COC/C=C/C1=CC2=CC(=O)C(C)(OC(=O)c3cnc4ccccc4n3)C(=O)C2=CN1CCCOC(C)C (centres undefined)	–	–	–	–	43.9	–
COc1ccccc1Cn1nnc2c(=O)[nH]c(C3CCN(C(=O)c4ccc(F)cc4)CC3)nc21	–	–	–	–	52.9	–
CC(=O)Nc1ccc(S(=O)(=O)N2CCSC2c2ccccc2Cl)cc1 (centres undefined)	–	–	–	–	–	·
COc1cccc(NC(=O)C2CCN(C(=O)NC3CCCCC3)CC2)c1	–	–	–	–	–	·

Source: PubChem BioAssay
